16 compounds from ChEMBL document CHEMBL2413053, “3'-Oxo-, amino-, thio- and sulfone-acetic acid modified thymidines: effect of increased acidity on ribonuclease A inhibition” (Bioorg Med Chem, 2013) can be followed below.

Test [1] addresses T1, Ribonuclease pancreatic (Bos taurus) (UniProt P61823).
T1 sequence (whole entry): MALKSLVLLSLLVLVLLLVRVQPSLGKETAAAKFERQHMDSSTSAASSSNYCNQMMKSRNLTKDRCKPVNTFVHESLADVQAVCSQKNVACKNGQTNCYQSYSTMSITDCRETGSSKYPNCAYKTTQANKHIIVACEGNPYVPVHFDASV
Nature of the test: Inhibition of bovine pancreatic RNase A assessed as degradation of tRNA at 0.35 mM incubated for 2 hrs prior to tRNA addition measured after 30 mins by precipitation assay. An outline of the steps: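 RNase A (1.31 μM) preincubated with compound (0.35 mM) 2 h at 37 °C; aliquot then mixed with tRNA (5 mg/mL) in Tris–HCl pH 7.5 with 5 mM EDTA and 0.5 mg/mL HSA, 30 min at 25 °C. Quenched with ice-cold 1.14 M perchloric acid/6 mM uranyl acetate, 30 min on ice, centrifuged; diluted supernatant A260 compared with control.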

The target of test [2] is T1, Ribonuclease pancreatic (Bos taurus). Nature of the test: Inhibition of bovine pancreatic RNase A assessed as degradation of tRNA at 0.07 to 0.20 mM incubated for 3 hrs prior to tRNA addition measured after 30 mins by agarose gel electrophoresis. An outline of the steps: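 RNase A (1.51 μM stock) preincubated 3 h with compound at 0.07, 0.14 and 0.20 mM in 100 μL. Aliquot then mixed 1:1 with tRNA (5.0 mg/mL, freshly dissolved in RNase-free water) and held 30 min. Sample buffer with glycerol and bromophenol blue was added. Run on 1.1% agarose gel in 0.04 M TAE, pH 8.0. Residual tRNA seen by ethidium bromide staining under UV.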

For the next test, the target named is T2, Ribonuclease pancreatic (Bos taurus, UniProt P61823).
T2 sequence (P61823 whole entry): T1 sequence (whole entry)
Briefly: Reversible competitive inhibition of bovine pancreatic RNase A using 2',3'-cCMP as substrate by Lineweaver-Burk plot analysis. In short, it runs like this: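 Spectrophotometric RNase A assay in 0.1 M Mes–NaOH, pH 6.0, with 0.1 M NaCl, using 2',3'-cCMP as substrate at varied concentrations. Two fixed inhibitor concentrations were run plus a no-inhibitor set. Ki was derived from initial velocities by Lineweaver–Burk analysis.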

Test [3] addresses T1, Ribonuclease pancreatic (Bos taurus). To be noted: 0.05 to 0.20 mM.
Test [4] has the same target. Conditions: 0.05 to 0.24 mM.
The target is the same in test [5]. Nature of the test: Inhibition of bovine pancreatic RNase A assessed as degradation of tRNA at 0.06 to 0.24 mM incubated for 3 hrs prior to tRNA addition measured after 30 mins by agarose gel electrophoresis. An outline of the steps: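 RNase A (1.26 μM stock) preincubated 3 h with compound at 0.06, 0.12, 0.18 and 0.24 mM in 100 μL. Aliquot then mixed with tRNA (5.0 mg/mL, freshly dissolved in RNase-free water) for 30 min. Run on 1.1% agarose gel in 0.04 M TAE, pH 8.0. Residual tRNA visualized by ethidium bromide staining under UV.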

Structures are written as SMILES. Active and inactive are the calls of the source. No cut-off for these calls is given here.

For the compound `CCOC(=O)CN[C@H]1C[C@H](n2cc(C)c(=O)[nH]c2=O)O[C@@H]1CO`, the inhibition (commonly the drop in the measured response relative to a control, in per cent) in test [1] came out at 7%. Also, the inhibition entry in test [2] was “Active”. For the same compound, the Ki – broadly, a dissociation constant, usually derived from enzyme kinetics or from competition with a known ligand – at Ribonuclease pancreatic is 504 µM.

As to `Cc1cn([C@H]2C[C@H](OCC(=O)O)[C@@H](CO)O2)c(=O)[nH]c1=O`, in test [1], the inhibition was found to be 13%. For the same compound, the inhibition result in test [2] was “Active”. The compound further displayed an inhibition constant Ki at Ribonuclease pancreatic of 267 µM.

Consider `COC(=O)CS[C@H]1C[C@H](n2cc(C)c(=O)[nH]c2=O)O[C@@H]1CO`, for which the inhibition in test [1] stood at 3%. Further, the inhibition entry in test [2] is “Active”. The same compound gave an inhibitory constant (Ki) at Ribonuclease pancreatic of 757 µM.

As to `Cc1cn([C@H]2C[C@@H](SCC(=O)O)[C@@H](CSCC(=O)O)O2)c(=O)[nH]c1=O`, the inhibition in test [1] is 16%. This compound had a Ki at Ribonuclease pancreatic of 108 µM.

With `Cc1cn([C@H]2C[C@H](S(=O)(=O)CC(=O)O)[C@@H](CS(=O)(=O)CC(=O)O)O2)c(=O)[nH]c1=O`, the inhibition entry in test [3] is “Active”. For the same compound, the inhibition in test [1] is 35%. The compound also gave a Ki on Ribonuclease pancreatic of 25 µM.

Take `Cc1cn([C@H]2C[C@H](NCC(=O)O)[C@@H](CO)O2)c(=O)[nH]c1=O`: in test [1], the inhibition was determined as 19%. Besides, the inhibition entry in test [2] was “Active”. Moreover, the Ki on Ribonuclease pancreatic was determined as 186 µM.

On to `COC(=O)CSC[C@H]1O[C@@H](n2cc(C)c(=O)[nH]c2=O)C[C@H]1SCC(=O)OC`, for which the inhibition in test [1] was 5%. For the same compound, the inhibition result in test [2] was “Active”.

In the case of `Cc1cn([C@H]2C[C@H](SCC(=O)O)[C@@H](CO)O2)c(=O)[nH]c1=O`, the inhibition in test [1] is 17%. Moreover, the inhibition result in test [2] was “Active”. The inhibition constant Ki at Ribonuclease pancreatic is 169 µM.

As for `COC(=O)CS(=O)(=O)C[C@H]1O[C@@H](n2cc(C)c(=O)[nH]c2=O)C[C@H]1S(=O)(=O)CC(=O)OC`, in test [1], the inhibition stood at 12%. Moreover, in test [2], the inhibition result was “Active”. On Ribonuclease pancreatic, this compound came in with a Ki of 242 µM.

Turning to `COC(=O)CS(=O)(=O)C[C@H]1O[C@@H](n2cc(C)c(=O)[nH]c2=O)C[C@@H]1O`, the inhibition in test [1] was 14%. Also, in test [2], the inhibition result was “Active”. Further, the affinity at Ribonuclease pancreatic, expressed as Ki, was 202 µM.

For `Cc1cn([C@H]2C[C@@H](S(=O)(=O)CC(=O)O)[C@@H](CS(=O)(=O)CC(=O)O)O2)c(=O)[nH]c1=O`, the inhibition in test [1] came out at 33%. For the same compound, on Ribonuclease pancreatic, the inhibition constant (Ki) was found to be 39 µM. In test [4], the inhibition result is “Active”.

Take `COC(=O)CS(=O)(=O)C[C@H]1O[C@@H](n2cc(C)c(=O)[nH]c2=O)C[C@@H]1S(=O)(=O)CC(=O)OC`: the inhibition in test [1] amounted to 15%. Also, the inhibition result in test [2] is “Active”. Moreover, the affinity at Ribonuclease pancreatic corresponds to a Ki of 267 µM.

Turning to `Cc1cn([C@H]2C[C@H](O)[C@@H](CS(=O)(=O)CC(=O)O)O2)c(=O)[nH]c1=O`, the inhibition in test [1] came out at 22%. Besides, in test [5], the inhibition entry is “Active”. In addition, on Ribonuclease pancreatic, affinity was put at a Ki of 95 µM.

Regarding `Cc1cn([C@H]2C[C@H](S(=O)(=O)CC(=O)O)[C@@H](CO)O2)c(=O)[nH]c1=O`, in test [1], the inhibition turned out to be 25%. In addition, in test [5], the inhibition entry was “Active”. This compound also had a Ki on Ribonuclease pancreatic of 88 µM.

For `COC(=O)CS(=O)(=O)[C@H]1C[C@H](n2cc(C)c(=O)[nH]c2=O)O[C@@H]1CO`, in test [1], the inhibition turned out to be 18%. Also, the inhibition result in test [2] was “Active”. Also, the inhibition constant Ki on Ribonuclease pancreatic was 140 µM.

Regarding `Cc1cn([C@H]2C[C@H](SCC(=O)O)[C@@H](CSCC(=O)O)O2)c(=O)[nH]c1=O`, the inhibition in test [1] came to 18%. The inhibition result in test [5] was “Active”. On Ribonuclease pancreatic, this compound registered an inhibition constant (Ki) of 93 µM.
